In ChEMBL document CHEMBL4350961, “Discovery of Pyrrolo[3,2- d]pyrimidin-4-one Derivatives as a New Class of Potent and Cell-Active Inhibitors of P300/CBP-Associated Factor Bromodomain” (J Med Chem, 2019):
≈ marks a conversion by molar mass, not a printed value. Calls of active or inactive are those of the source. The calls are words filed in the database; no cut-off is given here.

Legend:
[1] = biological target: Activated CDC42 kinase 1 (Homo sapiens) (UniProt Q07912); assay: Inhibition of recombinant human ACK1 (1 to 389 residues) at 10 uM using EFPIYDFLPAKKK as substrate measured after 40 mins in presence of [gamma33P]ATP by scintillation counting method
[2] = tested on: Homeodomain-interacting protein kinase 2 (Homo sapiens), Q9H2X6 [UNDEFINED MUTATION]; assay: Inhibition of recombinant human HIPK2 I471N mutant (165 to 564 residues) at 10 uM using myelin basic protein as substrate measured after 40 mins in presence of [gamma33P]ATP by scintillation counting method
[3] = biological target: Ephrin type-B receptor 1 (Homo sapiens) (UniProt P54762); assay: Inhibition of recombinant human EphB1 (564 to end residues) at 10 uM using KVEKIGEGTYGVVYK as substrate measured after 40 mins in presence of [gamma33P]ATP by scintillation counting method
[4] = species: Mus musculus; assay: Inhibition of recombinant full-length mouse PI3K p110alpha/p65alpha (1 to 571 residues) at 10 uM using phosphatidylinositol-4, 5-bisphosphate as substrate measured after 40 mins by HTRF assay
[5] = species: Homo sapiens; assay: Inhibition of recombinant human Mer H628Q/R794A mutant (557 to 882 residues) at 10 uM using GGMEDIYFEFMGGKKK as substrate measured after 40 mins in presence of [gamma33P]ATP by scintillation counting method
[6] = biological target: Ephrin type-A receptor 5 (Homo sapiens) (UniProt P54756); assay: Inhibition of recombinant human EphA5 (655 to 956 residues) at 10 uM using poly(Glu, Tyr) 4:1 as substrate measured after 40 mins in presence of [gamma33P]ATP by scintillation counting method
[7] = tested on: Mast/stem cell growth factor receptor Kit (Homo sapiens), P10721 [V560G]; assay: Inhibition of recombinant human c-Kit V560G mutant (544 to end residues) at 10 uM using GGMEDIYFEFMGGKKK as substrate measured after 40 mins in presence of [gamma33P]ATP by scintillation counting method
[8] = biological target: Tyrosine-protein kinase ABL1 (Homo sapiens) (UniProt P00519); assay: Inhibition of recombinant human ABL (27 to end residues) at 10 uM using EAIYAAPFAKKK as substrate measured after 40 mins in presence of [gamma33P]ATP by scintillation counting method
[9] = biological target: Casein kinase II subunit alpha (Homo sapiens) (UniProt P68400); assay: Inhibition of recombinant full length human CK2alpha1 at 10 uM using RRRDDDSDDD as substrate measured after 40 mins in presence of [gamma33P]ATP by scintillation counting method
[10] = biological target: Histone acetyltransferase KAT2A (Homo sapiens, UniProt Q92830); assay: Binding affinity to human N-terminal His-tagged GCN5 by isothermal titration calorimetry
[11] = tested on: Casein kinase I isoform gamma-3 (Homo sapiens), Q9Y6M4 [UNDEFINED MUTATION]; assay: Inhibition of recombinant human CK1gamma3 K91E/R174G/E302D mutant (1 to 330 residues) at 10 uM using KRRRALS(p)VASLPGL as substrate measured after 40 mins in presence of [gamma33P]ATP by scintillation counting method
[12] = tested on: Fibroblast growth factor receptor 1 (Homo sapiens), P11362 [V561M]; assay: Inhibition of recombinant human FGFR1 V561M mutant (456 to 765 residues) at 10 uM using GGEEEEYFELVKKKK as substrate measured after 40 mins in presence of [gamma33P]ATP by scintillation counting method
[13] = biological target: Ribosomal protein S6 kinase alpha-6 (Homo sapiens) (UniProt Q9UK32); assay: Inhibition of recombinant full-length human Rsk4 at 10 uM using LRRASLG as substrate measured after 40 mins in presence of [gamma33P]ATP by scintillation counting method
[14] = Aqueous solubility of the compound by HPLC analysis; format: physicochemical; conditions: buffer
Procedure, shortened: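 Measured by HPLC on a C18 reversed-phase column.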

[15] = tested on: PI3-kinase p110-alpha/p85-alpha (Homo sapiens), P27986+P42336 [E542K]; assay: Inhibition of recombinant full-length mouse PI3K p110alpha/p85alpha E542K mutant at 10 uM using phosphatidylinositol-4, 5-bisphosphate as substrate measured after 40 mins by HTRF assay; format: protein-complex assay
[16] = tested on: Tyrosine-protein kinase ABL1 (Homo sapiens), P00519 [H396P]; assay: Inhibition of recombinant human ABL H396P mutant (27 to end residues) at 10 uM using EAIYAAPFAKKK as substrate measured after 40 mins in presence of [gamma33P]ATP by scintillation counting method
[17] = species: Homo sapiens; assay: Inhibition of recombinant human MAPKAPK2 A399G mutant (46 to end residues) at 10 uM using KKLNRTLSVA as substrate measured after 40 mins in presence of [gamma33P]ATP by scintillation counting method
[18] = biological target: Serine/threonine-protein kinase PRP4 homolog (Homo sapiens) (UniProt Q13523); assay: Inhibition of human PRP4 (663 to end residues) using casein as substrate measured after 40 mins in presence of [gamma33P]ATP by scintillation counting method
Procedure, shortened: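 Kinase panel of 422 kinases screened by Eurofins KinaseProfiler at a single test-compound concentration of 10 µM.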

[19] = biological target: Mitogen-activated protein kinase kinase kinase 2 (Homo sapiens) (UniProt Q9Y2U5); assay: Inhibition of recombinant full-length human MEKK2 at 10 uM using myelin basic protein as substrate measured after 40 mins in presence of [gamma33P]ATP by scintillation counting method
[20] = biological target: Serine/threonine-protein kinase 10 (Homo sapiens) (UniProt O94804); assay: Inhibition of recombinant human LOK (1 to 348 residues) at 10 uM using RLGRDKYKTLRQIRQ as substrate measured after 40 mins in presence of [gamma33P]ATP by scintillation counting method
[21] = biological target: Mitogen-activated protein kinase 13 (Homo sapiens) (UniProt O15264); assay: Inhibition of recombinant full-length human SAPK4 at 10 uM using myelin basic protein as substrate measured after 40 mins in presence of [gamma33P]ATP by scintillation counting method
[22] = biological target: Serine/threonine-protein kinase MRCK gamma (Homo sapiens) (UniProt Q6DT37); assay: Inhibition of recombinant human MRCKgamma at 10 uM using KKRNRTLTV as substrate measured after 40 mins in presence of [gamma33P]ATP by scintillation counting method
[23] = biological target: Serine/threonine-protein kinase MAK (Homo sapiens) (UniProt P20794); assay: Inhibition of recombinant full-length human MAK at 10 uM using RRRFRPASPLRGPPK as substrate measured after 120 mins in presence of [gamma33P]ATP by scintillation counting method
[24] = species: Homo sapiens; assay: Inhibition of recombinant full-length human PKBalpha […] mutant at 10 uM using GRPRTSSFAEGKK as substrate measured after 40 mins in presence of [gamma33P]ATP by scintillation counting method

Sequence of Ribosomal protein S6 kinase alpha-6 (Homo sapiens) (Q9UK32 whole entry): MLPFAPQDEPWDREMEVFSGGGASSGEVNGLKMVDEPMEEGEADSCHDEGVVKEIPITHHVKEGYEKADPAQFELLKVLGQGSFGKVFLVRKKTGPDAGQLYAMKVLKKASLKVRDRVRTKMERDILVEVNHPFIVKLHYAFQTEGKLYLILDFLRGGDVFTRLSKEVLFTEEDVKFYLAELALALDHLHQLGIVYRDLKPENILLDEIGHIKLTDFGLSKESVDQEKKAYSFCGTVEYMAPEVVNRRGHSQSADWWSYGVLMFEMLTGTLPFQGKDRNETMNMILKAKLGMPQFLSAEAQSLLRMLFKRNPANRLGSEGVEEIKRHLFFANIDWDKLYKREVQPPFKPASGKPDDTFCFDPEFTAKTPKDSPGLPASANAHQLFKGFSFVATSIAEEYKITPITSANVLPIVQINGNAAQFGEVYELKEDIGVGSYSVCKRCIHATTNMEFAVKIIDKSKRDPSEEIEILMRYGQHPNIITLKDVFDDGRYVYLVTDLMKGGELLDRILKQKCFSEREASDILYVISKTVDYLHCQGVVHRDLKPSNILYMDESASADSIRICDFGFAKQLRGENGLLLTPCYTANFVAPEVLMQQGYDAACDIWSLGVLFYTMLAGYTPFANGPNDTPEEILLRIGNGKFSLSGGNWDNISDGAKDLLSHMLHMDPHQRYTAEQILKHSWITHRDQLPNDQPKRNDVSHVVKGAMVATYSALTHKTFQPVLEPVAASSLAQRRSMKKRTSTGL
Sequence of Fibroblast growth factor receptor 1 (Homo sapiens), P11362 [V561M] (P11362 whole entry V561M, the tested form may be a part): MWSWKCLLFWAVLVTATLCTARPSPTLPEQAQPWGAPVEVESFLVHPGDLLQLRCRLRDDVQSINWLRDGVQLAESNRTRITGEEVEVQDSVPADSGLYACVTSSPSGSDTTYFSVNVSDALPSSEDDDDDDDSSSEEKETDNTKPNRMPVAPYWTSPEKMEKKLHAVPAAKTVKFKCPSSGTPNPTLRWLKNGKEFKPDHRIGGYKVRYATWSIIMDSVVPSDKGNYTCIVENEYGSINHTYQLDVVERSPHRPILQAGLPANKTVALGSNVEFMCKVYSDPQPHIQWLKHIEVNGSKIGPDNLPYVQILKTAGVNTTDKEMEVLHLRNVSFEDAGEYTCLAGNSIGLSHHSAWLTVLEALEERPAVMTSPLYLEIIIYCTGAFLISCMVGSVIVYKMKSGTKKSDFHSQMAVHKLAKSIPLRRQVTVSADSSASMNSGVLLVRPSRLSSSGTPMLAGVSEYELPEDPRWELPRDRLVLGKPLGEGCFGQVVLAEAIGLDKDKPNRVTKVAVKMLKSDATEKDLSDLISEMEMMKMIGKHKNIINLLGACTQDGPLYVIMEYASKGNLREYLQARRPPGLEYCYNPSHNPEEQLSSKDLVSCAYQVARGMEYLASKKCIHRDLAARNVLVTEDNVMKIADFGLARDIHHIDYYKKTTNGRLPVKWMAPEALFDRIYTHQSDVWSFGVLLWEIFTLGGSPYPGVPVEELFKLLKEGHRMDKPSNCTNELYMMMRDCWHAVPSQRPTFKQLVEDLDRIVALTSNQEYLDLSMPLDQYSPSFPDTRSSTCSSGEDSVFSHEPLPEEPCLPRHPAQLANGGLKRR
Sequence of Homeodomain-interacting protein kinase 2 (Homo sapiens), Q9H2X6 [UNDEFINED MUTATION] (Q9H2X6 whole entry, looked up, stated change not applied, the tested form may be a part): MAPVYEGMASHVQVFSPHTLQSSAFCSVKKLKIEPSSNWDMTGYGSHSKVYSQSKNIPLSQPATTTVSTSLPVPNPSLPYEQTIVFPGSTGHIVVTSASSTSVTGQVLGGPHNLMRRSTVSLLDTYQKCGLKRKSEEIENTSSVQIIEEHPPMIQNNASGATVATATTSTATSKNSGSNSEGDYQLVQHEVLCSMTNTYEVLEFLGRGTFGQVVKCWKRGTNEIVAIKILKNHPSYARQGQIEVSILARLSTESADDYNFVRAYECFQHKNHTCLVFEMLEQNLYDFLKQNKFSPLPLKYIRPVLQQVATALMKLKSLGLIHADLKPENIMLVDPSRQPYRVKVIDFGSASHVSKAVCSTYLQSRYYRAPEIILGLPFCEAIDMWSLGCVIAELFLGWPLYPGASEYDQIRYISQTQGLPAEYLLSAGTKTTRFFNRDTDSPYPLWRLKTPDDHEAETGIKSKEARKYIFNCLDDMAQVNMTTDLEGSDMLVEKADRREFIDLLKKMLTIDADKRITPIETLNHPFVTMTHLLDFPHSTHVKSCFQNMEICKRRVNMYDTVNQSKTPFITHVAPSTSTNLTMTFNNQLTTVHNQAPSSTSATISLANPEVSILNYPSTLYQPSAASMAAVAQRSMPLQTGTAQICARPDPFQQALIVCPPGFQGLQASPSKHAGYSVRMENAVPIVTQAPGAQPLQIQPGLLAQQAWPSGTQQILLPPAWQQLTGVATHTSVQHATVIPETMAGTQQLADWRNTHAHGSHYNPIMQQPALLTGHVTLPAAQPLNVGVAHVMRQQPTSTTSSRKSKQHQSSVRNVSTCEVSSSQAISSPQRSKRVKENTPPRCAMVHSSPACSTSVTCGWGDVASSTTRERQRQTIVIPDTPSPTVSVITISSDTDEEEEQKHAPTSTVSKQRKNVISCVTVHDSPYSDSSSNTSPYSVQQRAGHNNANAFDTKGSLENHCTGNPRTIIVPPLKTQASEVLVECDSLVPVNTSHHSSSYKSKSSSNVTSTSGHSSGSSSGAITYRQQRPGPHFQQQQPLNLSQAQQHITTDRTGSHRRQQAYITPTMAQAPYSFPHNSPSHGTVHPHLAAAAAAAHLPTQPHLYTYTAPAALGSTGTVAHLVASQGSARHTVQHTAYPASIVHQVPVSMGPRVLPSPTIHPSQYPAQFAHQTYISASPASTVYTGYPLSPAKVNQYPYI
Sequence of Mitogen-activated protein kinase kinase kinase 2 (Homo sapiens) (Q9Y2U5 whole entry, the tested form may be a part): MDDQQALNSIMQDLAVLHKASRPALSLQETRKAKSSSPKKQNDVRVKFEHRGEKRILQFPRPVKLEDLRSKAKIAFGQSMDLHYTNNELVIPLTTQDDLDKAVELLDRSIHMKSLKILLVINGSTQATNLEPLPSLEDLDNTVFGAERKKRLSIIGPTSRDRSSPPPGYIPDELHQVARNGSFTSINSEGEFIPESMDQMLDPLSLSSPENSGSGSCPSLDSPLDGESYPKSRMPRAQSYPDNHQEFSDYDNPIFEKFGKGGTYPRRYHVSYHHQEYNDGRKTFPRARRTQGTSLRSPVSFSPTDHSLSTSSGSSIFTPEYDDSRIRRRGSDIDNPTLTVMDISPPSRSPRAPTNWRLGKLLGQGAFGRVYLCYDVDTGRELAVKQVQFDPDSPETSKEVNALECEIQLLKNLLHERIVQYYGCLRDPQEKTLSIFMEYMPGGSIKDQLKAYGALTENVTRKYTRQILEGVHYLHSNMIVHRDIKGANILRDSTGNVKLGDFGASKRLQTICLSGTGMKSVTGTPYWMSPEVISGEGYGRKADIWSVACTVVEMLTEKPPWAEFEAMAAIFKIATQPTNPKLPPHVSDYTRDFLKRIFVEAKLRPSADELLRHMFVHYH
Sequence of Serine/threonine-protein kinase 10 (Homo sapiens) (O94804 whole entry, looked up, the tested form may be a part): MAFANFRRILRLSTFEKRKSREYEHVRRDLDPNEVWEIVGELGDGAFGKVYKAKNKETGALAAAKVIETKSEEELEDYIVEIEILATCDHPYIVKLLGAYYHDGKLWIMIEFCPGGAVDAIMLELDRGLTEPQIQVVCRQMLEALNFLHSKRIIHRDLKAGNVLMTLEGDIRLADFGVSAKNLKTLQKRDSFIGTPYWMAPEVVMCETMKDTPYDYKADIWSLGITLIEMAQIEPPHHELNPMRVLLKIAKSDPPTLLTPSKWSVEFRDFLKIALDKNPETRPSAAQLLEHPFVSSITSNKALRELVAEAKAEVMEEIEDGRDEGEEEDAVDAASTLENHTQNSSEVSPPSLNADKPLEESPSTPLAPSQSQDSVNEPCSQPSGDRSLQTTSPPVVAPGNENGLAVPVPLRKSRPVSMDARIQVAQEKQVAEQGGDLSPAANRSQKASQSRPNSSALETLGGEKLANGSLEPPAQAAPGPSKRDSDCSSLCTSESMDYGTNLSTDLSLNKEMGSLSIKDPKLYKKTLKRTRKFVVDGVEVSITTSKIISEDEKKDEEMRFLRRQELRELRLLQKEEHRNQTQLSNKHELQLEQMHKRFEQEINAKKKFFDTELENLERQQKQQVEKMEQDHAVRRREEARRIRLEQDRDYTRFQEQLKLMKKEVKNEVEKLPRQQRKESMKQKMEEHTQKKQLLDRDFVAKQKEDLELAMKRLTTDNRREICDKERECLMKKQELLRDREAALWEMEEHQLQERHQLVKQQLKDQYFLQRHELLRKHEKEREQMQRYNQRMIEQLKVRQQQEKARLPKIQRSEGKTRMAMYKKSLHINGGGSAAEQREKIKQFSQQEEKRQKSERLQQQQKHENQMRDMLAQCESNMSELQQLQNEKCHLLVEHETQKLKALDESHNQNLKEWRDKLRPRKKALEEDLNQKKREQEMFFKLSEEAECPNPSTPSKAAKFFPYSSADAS
Sequence of Serine/threonine-protein kinase MAK (Homo sapiens) (P20794 whole entry): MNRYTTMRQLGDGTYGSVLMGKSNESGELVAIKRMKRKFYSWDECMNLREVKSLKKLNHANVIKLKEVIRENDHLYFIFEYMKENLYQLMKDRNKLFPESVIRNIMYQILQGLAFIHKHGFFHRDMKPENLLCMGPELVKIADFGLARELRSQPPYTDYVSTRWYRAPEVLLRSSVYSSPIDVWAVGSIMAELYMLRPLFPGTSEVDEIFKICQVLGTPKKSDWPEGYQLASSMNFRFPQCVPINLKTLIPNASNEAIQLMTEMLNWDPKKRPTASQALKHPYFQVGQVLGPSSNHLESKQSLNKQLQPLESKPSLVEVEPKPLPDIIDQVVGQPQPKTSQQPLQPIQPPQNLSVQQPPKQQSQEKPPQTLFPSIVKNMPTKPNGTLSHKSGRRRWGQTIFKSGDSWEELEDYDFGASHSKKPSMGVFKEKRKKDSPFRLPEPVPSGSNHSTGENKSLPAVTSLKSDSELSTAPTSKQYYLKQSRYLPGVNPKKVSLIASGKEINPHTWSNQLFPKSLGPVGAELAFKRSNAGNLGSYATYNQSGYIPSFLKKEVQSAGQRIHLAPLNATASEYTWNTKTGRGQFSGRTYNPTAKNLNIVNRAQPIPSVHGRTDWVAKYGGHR

CN1C[C@H](Nc2nc3cc[nH]c3c(=O)n2C)C[C@H](c2ccc3c(c2)OCCO3)C1
inhibition [1]: inactive | inhibition [2]: inactive | inhibition [3]: inactive | inhibition [4]: inactive | inhibition [5]: inactive | inhibition [6]: inactive | inhibition [7]: inactive | inhibition [8]: inactive | inhibition [9]: inactive | Kd [10]: 105 nM | inhibition [11]: inactive | inhibition [12]: inactive | inhibition [13]: inactive | solubility [14]: 480 µM (≈ 190 µg/mL) | inhibition [15]: inactive | inhibition [16]: inactive | inhibition [17]: inactive | inhibition [18]: inactive | inhibition [19]: inactive | inhibition [20]: inactive | inhibition [21]: inactive | inhibition [22]: inactive | inhibition [23]: inactive | inhibition [24]: inactive
